The test system of data set [1] is Staphylococcus aureus. Briefly: Minimal inhibitory concentration was evaluated against Staphylococcus aureus MSSA (ATCC 13709). The format is functional. The method, boiled down:
(§1)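 MICs were determined by the NCCLS broth microdilution method. The strain panel included MSSA ATCC 13709, VanA E. faecium KPB-01, VanA E. faecalis MGH-01 and VanB ATCC 51575.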

Another data set relates to Enterococcus faecalis. Briefly: Minimal inhibitory concentration was evaluated against VanA Fs[…]. The format is functional.
A further data set has as its system Enterococcus faecium. Briefly: Minimal inhibitory concentration was evaluated against VanA Fm […]. The format is functional.
A further data set relates to Enterococcus sp. Briefly: Minimal inhibitory concentration was evaluated against VanB (ATCC 51575). The format is functional, enterococcus strain. The method, boiled down: as §1
For data set [2], the system named is Staphylococcus aureus. Briefly: Minimal inhibitory concentration was evaluated against methicillin-resistant Staphylococcus aureus (ATCC 33591). The format is functional. The method, boiled down: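 NCCLS broth microdilution susceptibility test, in vitro, against the MRSA strain ATCC 33591 as part of a Gram-positive panel with MSSA and vancomycin-resistant enterococci. Read-out is the minimal inhibitory concentration.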

Data set [3] is described as follows: Compound was evaluated for tissue distribution 24 hours after a 50 mg/kg dose was administered intravenously in urine. The format is ADME, organism-based. The arrangement: dose 50 mg/kg, route intravenous. Conditions: rat, iv. The method, boiled down: (§2)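 Male Sprague–Dawley rats were given a single intravenous dose of 50 mg/kg. Tissue or urine levels were determined 24 h after dosing.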

The subject of data set [4] is Rattus norvegicus. Briefly: Compound was evaluated for percent dose tissue distribution 24 hours after a 50 mg/kg dose was administered intravenously in liver. The format is ADME, organism-based. The arrangement: dose 50 mg/kg, route intravenous. Conditions: in vivo, iv. The method, boiled down: as §2
For data set [5], the system named is Rattus norvegicus. Briefly: Compound was evaluated for tissue distribution 24 hours after a 50 mg/kg dose was administered intravenously in rat kidney. It is filed as ADME, organism-based. Also on record: dose 50 mg/kg, route intravenous. Conditions: in vivo, iv. The method, boiled down:
as §2

For data set [6], the system named is Rattus norvegicus. Briefly: Compound was evaluated for percent thiol tissue distribution 24 hours after a 50 mg/kg dose was administered intravenously in urine. It is filed as ADME, organism-based. The arrangement: dose 50 mg/kg, route intravenous. Conditions: in vivo, iv. The method, boiled down: (§3)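 Male Sprague–Dawley rats were dosed intravenously at 50 mg/kg and urine was sampled 24 h later. The metabolite percentage was calculated from the peak area ratio of the metabolite peak to the parent peak.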

The test system of data set [7] is Rattus norvegicus. Briefly: Compound was evaluated for percent dimer tissue distribution 24 hours after a 50 mg/kg dose was administered intravenously in urine. It is filed as ADME, organism-based. The arrangement: dose 50 mg/kg, route intravenous. Particulars: in vivo, iv. The method, boiled down: as §3

SMILES strings stand for the structures. Converted amounts (≈) assume the structure as drawn.

The term MIC denotes the smallest concentration in the dilution series that meets the test's criterion for growth inhibition.

For `CCCCCCCCCCSSCCNC1(C)CC(OC2C(Oc3c4cc5cc3Oc3ccc(cc3Cl)[C@@H](O)[C@@H](NC(=O)[C@@H](CC(C)C)NC)C(=O)N[C@@H](CC(N)=O)C(=O)N[C@H]5C(=O)N[C@H]3C(=O)N[C@H](C(=O)N[C@H](C(=O)O)c5cc(O)cc(O)c5-c5cc3ccc5O)[C@H](O)c3ccc(c(Cl)c3)O4)OC(O)C(O)C2O)OC(C)C1O` (stereo not given in full), the MIC against Staphylococcus aureus [1] turned out to be 1.2 µg/mL (≈ 0.72 µM); against Enterococcus faecalis, 3.1 µg/mL (≈ 1.86 µM); against Enterococcus faecium, 3.1 µg/mL (≈ 1.86 µM); in the data set on Enterococcus sp., 0.6 µg/mL (≈ 0.36 µM); with Staphylococcus aureus [2], 2.4 µg/mL (≈ 1.44 µM).

For the compound `CCCCCCCCCCNCCN[C@@]1(C)C[C@H](O[C@@H]2[C@@H](Oc3c4cc5cc3Oc3ccc(cc3Cl)[C@@H](O)[C@@H](NC(=O)[C@@H](CC(C)C)NC)C(=O)N[C@@H](CC(N)=O)C(=O)N[C@H]5C(=O)N[C@H]3C(=O)N[C@H](C(=O)N[C@H](C(=O)O)c5cc(O)cc(O)c5-c5cc3ccc5O)[C@H](O)c3ccc(c(Cl)c3)O4)O[C@@H](CO)[C@H](O)[C@@H]2O)O[C@H](C)[C@H]1O`, the MIC was determined as 0.4 µg/mL (≈ 0.245 µM) against Staphylococcus aureus [1]; 3.6 µg/mL (≈ 2.21 µM) in the data set with Enterococcus faecalis; 4.1 µg/mL (≈ 2.51 µM) in the data set on Enterococcus faecium; 1.8 µg/mL (≈ 1.1 µM) in the data set on Enterococcus sp.; 0.4 µg/mL (≈ 0.245 µM) against Staphylococcus aureus [2]. Besides, the dose excreted at 24 h in data set [3] is 16%. For the same compound, the Dose worked out at 37% in the data set on Rattus norvegicus [4] and 22% in the data set with Rattus norvegicus [5].

In the case of `CCCCCCCCCSSCCN[C@@]1(C)C[C@H](O[C@@H]2[C@@H](Oc3c4cc5cc3Oc3ccc(cc3Cl)[C@@H](O)[C@@H](NC(=O)[C@@H](CC(C)C)NC)C(=O)N[C@@H](CC(N)=O)C(=O)N[C@H]5C(=O)N[C@H]3C(=O)N[C@H](C(=O)N[C@H](C(=O)O)c5cc(O)cc(O)c5-c5cc3ccc5O)[C@H](O)c3ccc(c(Cl)c3)O4)O[C@@H](CO)[C@H](O)[C@@H]2O)O[C@H](C)[C@H]1O`, the MIC worked out at 0.3 µg/mL (≈ 0.18 µM) with Staphylococcus aureus [1]; 3.1 µg/mL (≈ 1.86 µM) in the data set with Enterococcus faecalis; 6.3 µg/mL (≈ 3.78 µM) against Enterococcus faecium; 1.2 µg/mL (≈ 0.72 µM) with Enterococcus sp.; 0.6 µg/mL (≈ 0.36 µM) against Staphylococcus aureus [2].

In the case of `CCCCCCCCSSCCCN[C@@]1(C)C[C@H](O[C@@H]2[C@@H](Oc3c4cc5cc3Oc3ccc(cc3Cl)[C@@H](O)[C@@H](NC(=O)[C@@H](CC(C)C)NC)C(=O)N[C@@H](CC(N)=O)C(=O)N[C@H]5C(=O)N[C@H]3C(=O)N[C@H](C(=O)N[C@H](C(=O)O)c5cc(O)cc(O)c5-c5cc3ccc5O)[C@H](O)c3ccc(c(Cl)c3)O4)O[C@@H](CO)[C@H](O)[C@@H]2O)O[C@H](C)[C@H]1O`, the MIC worked out at 3.1 µg/mL (≈ 1.86 µM) in the data set with Staphylococcus aureus [1]; 3.8 µg/mL (≈ 2.28 µM) against Enterococcus faecalis; 4.7 µg/mL (≈ 2.82 µM) against Enterococcus faecium; 1.8 µg/mL (≈ 1.08 µM) against Enterococcus sp.; 0.4 µg/mL (≈ 0.24 µM) against Staphylococcus aureus [2]. Moreover, the Dose in the data set with Rattus norvegicus [6] is 2.3%; in the data set with Rattus norvegicus [4], 4.9%; with Rattus norvegicus [5], 0.5%; in the data set on Rattus norvegicus [7], 15%. The dose excreted at 24 h in [3] was found to be 1%.

`CN[C@H](CC(C)C)C(=O)N[C@H]1C(=O)N[C@@H](CC(N)=O)C(=O)N[C@H]2C(=O)N[C@H]3C(=O)N[C@H](C(=O)N[C@H](C(=O)O)c4cc(O)cc(O)c4-c4cc3ccc4O)[C@H](O)c3ccc(c(Cl)c3)Oc3cc2cc(c3O[C@H]2O[C@@H](CO)[C@H](O)[C@H](O)[C@@H]2OC2C[C@](C)(NCCCSSCCCN[C@]3(C)C[C@@H](O[C@H]4[C@H](Oc5c6cc7cc5Oc5ccc(cc5Cl)[C@@H](O)[C@@H](NC(=O)[C@@H](CC(C)C)NC)C(=O)N[C@@H](CC(N)=O)C(=O)N[C@H]7C(=O)N[C@H]5C(=O)N[C@H](C(=O)N[C@H](C(=O)O)c7cc(O)cc(O)c7-c7cc5ccc7O)[C@H](O)c5ccc(c(Cl)c5)O6)O[C@H](CO)[C@@H](O)[C@H]4O)O[C@@H](C)[C@@H]3O)[C@H](O)[C@@H](C)O2)Oc2ccc(cc2Cl)[C@H]1O` (stereo not given in full): the MIC was 6.3 µg/mL (≈ 2.07 µM) in the data set on Staphylococcus aureus [1]; 12.5 µg/mL (≈ 4.11 µM) against Enterococcus faecalis; 6.3 µg/mL (≈ 2.07 µM) with Enterococcus faecium; 4.7 µg/mL (≈ 1.54 µM) in the data set with Enterococcus sp.; 18.8 µg/mL (≈ 6.17 µM) in the data set with Staphylococcus aureus [2].

With `CCCCCCCCCCCCCN[C@@]1(C)C[C@H](O[C@@H]2[C@@H](Oc3c4cc5cc3Oc3ccc(cc3Cl)[C@@H](O)[C@@H](NC(=O)[C@@H](CC(C)C)NC)C(=O)N[C@@H](CC(N)=O)C(=O)N[C@H]5C(=O)N[C@H]3C(=O)N[C@H](C(=O)N[C@H](C(=O)O)c5cc(O)cc(O)c5-c5cc3ccc5O)[C@H](O)c3ccc(c(Cl)c3)O4)O[C@@H](CO)[C@H](O)[C@@H]2O)O[C@H](C)[C@H]1O`, the MIC in the data set on Staphylococcus aureus [1] was 2.8 µg/mL (≈ 1.72 µM); in the data set with Enterococcus faecalis, 3.8 µg/mL (≈ 2.33 µM); against Enterococcus faecium, 4.1 µg/mL (≈ 2.51 µM); against Enterococcus sp., 1.6 µg/mL (≈ 0.981 µM); in the data set on Staphylococcus aureus [2], 1.5 µg/mL (≈ 0.919 µM). This compound showed a dose excreted at 24 h in data set [3] of 0.4%. Besides, the Dose came out at 70% in the data set with Rattus norvegicus [4] and 3.4% in the data set on Rattus norvegicus [5].

As for `CCCCCCCCSSCCN[C@@]1(C)C[C@H](O[C@@H]2[C@@H](Oc3c4cc5cc3Oc3ccc(cc3Cl)[C@@H](O)[C@@H](NC(=O)[C@@H](CC(C)C)NC)C(=O)N[C@@H](CC(N)=O)C(=O)N[C@H]5C(=O)N[C@H]3C(=O)N[C@H](C(=O)N[C@H](C(=O)O)c5cc(O)cc(O)c5-c5cc3ccc5O)[C@H](O)c3ccc(c(Cl)c3)O4)O[C@@H](CO)[C@H](O)[C@@H]2O)O[C@H](C)[C@H]1O`, the MIC against Staphylococcus aureus [1] was determined as 0.2 µg/mL (≈ 0.121 µM); with Enterococcus faecalis, 4.7 µg/mL (≈ 2.84 µM); with Enterococcus faecium, 6.3 µg/mL (≈ 3.81 µM); in the data set with Enterococcus sp., 2.4 µg/mL (≈ 1.45 µM); with Staphylococcus aureus [2], 0.2 µg/mL (≈ 0.121 µM).

Turning to `CCCCCCCCCSSCCCN[C@@]1(C)C[C@H](O[C@@H]2[C@@H](Oc3c4cc5cc3Oc3ccc(cc3Cl)[C@@H](O)[C@@H](NC(=O)[C@@H](CC(C)C)NC)C(=O)N[C@@H](CC(N)=O)C(=O)N[C@H]5C(=O)N[C@H]3C(=O)N[C@H](C(=O)N[C@H](C(=O)O)c5cc(O)cc(O)c5-c5cc3ccc5O)[C@H](O)c3ccc(c(Cl)c3)O4)O[C@@H](CO)[C@H](O)[C@@H]2O)O[C@H](C)[C@H]1O`, the MIC in the data set on Staphylococcus aureus [1] stood at 0.6 µg/mL (≈ 0.357 µM); with Enterococcus faecalis, 3.6 µg/mL (≈ 2.14 µM); with Enterococcus faecium it was 4.1 µg/mL (≈ 2.44 µM); against Enterococcus sp. it was 1.8 µg/mL (≈ 1.07 µM); against Staphylococcus aureus [2], 1.2 µg/mL (≈ 0.714 µM).

Regarding `CN[C@H](CC(C)C)C(=O)N[C@H]1C(=O)N[C@@H](CC(N)=O)C(=O)N[C@H]2C(=O)N[C@H]3C(=O)N[C@H](C(=O)N[C@H](C(=O)O)c4cc(O)cc(O)c4-c4cc3ccc4O)[C@H](O)c3ccc(c(Cl)c3)Oc3cc2cc(c3O[C@@H]2O[C@H](CO)[C@@H](O)[C@H](O)[C@H]2O[C@H]2C[C@](C)(N)[C@H](O)[C@H](C)O2)Oc2ccc(cc2Cl)[C@H]1O` [VANCOMYCIN], the MIC is 0.7 µg/mL (≈ 0.483 µM) against Staphylococcus aureus [1], > 256 µg/mL with Enterococcus faecalis, > 256 µg/mL in the data set with Enterococcus faecium and > 256 µg/mL against Enterococcus sp..
